Columns and labels:
[1] = organism: Homo sapiens; assay: Clearance in 17 […] old infants/toddlers measured on day 1 post dose; assay type: ADME, organism-based; conditions: in vivo
[2] = Cmax in plasma of 3-24 months old infants/toddlers at 50 mg/m'2, iv dosed once daily measured on day 4 post dose; assay type: ADME, organism-based; design: route intravenous; conditions: human
[3] = AUC (0 to 24 hrs) in 2-11 years old children at 50 mg/m'2, iv dosed once daily measured on day 4 post dose; assay type: ADME, organism-based; design: time < 24 hr, route intravenous; conditions: human, plasma
[4] = organism: Homo sapiens; assay: Clearance in 3 to 24 months old infants/toddlers measured on day 1 post dose; conditions: in vivo
[5] = AUC (0 to 24 hrs) in adult human at 50 mg, iv dosed once daily measured on day 1 post dose; assay type: ADME, organism-based; design: time < 24 hr, dose 50 mg, route intravenous; conditions: plasma
[6] = AUC (0 to 24 hrs) in adult human at 70 mg, iv dosed once daily measured on day 3 to 14 post dose; assay type: ADME, organism-based; design: dose 70 mg, time < 24 hr, route intravenous; conditions: plasma
[7] = system: Homo sapiens; assay: Clearance in 2-11 years old children at 50 mg/m'2, iv dosed once daily measured on day 1 post dose; assay type: ADME, organism-based; conditions: in vivo
[8] = Cmax in plasma of 3-24 months old infants/toddlers at 50 mg/m'2, iv dosed once daily measured on day 1 post dose; assay type: ADME, organism-based; design: route intravenous; conditions: human
[9] = Cmax in plasma of 2-11 years old children at 50 mg/m'2, iv dosed once daily measured on day 4 post dose; assay type: ADME, organism-based; design: route intravenous; conditions: human
[10] = Cmax in plasma of in 17 years old infants/toddlers measured on day 4 post dose; assay type: ADME, organism-based; conditions: human
[11] = AUC (0 to 24 hrs) in 12-17 years old adolescents at 50 mg/m'2, iv dosed once daily measured on day 4 post dose; assay type: ADME, organism-based; design: time < 24 hr, route intravenous; conditions: human, plasma
[12] = AUC (0 to 24 hrs) in 10 […] old infants/toddlers measured on day 1 post dose; assay type: ADME, organism-based; design: time < 24 hr; conditions: human, plasma
[13] = organism: Homo sapiens; assay: Clearance in infants/toddlers measured on day 1 post dose; conditions: in vivo
[14] = system: Homo sapiens; assay: Clearance in adult human at 70 mg, iv dosed once daily measured on day 1 post dose; assay type: ADME, organism-based; conditions: in vivo
[15] = Cmax in plasma of 2-11 years old children at 50 mg/m'2, iv dosed once daily measured on day 1 post dose; assay type: ADME, organism-based; design: route intravenous; conditions: human
[16] = AUC (0 to 24 hrs) in adult human at 70 mg, iv dosed once daily measured on day 1 post dose; assay type: ADME, organism-based; design: dose 70 mg, time < 24 hr, route intravenous; conditions: plasma
[17] = system: Homo sapiens; assay: Cmin in plasma of 2-11 years old children at 50 mg/m'2, iv dosed once daily measured on day 1 post dose; assay type: ADME, organism-based; conditions: in vivo
[18] = organism: Homo sapiens; assay: Clearance in 12 […] old infants/toddlers measured on day 1 post dose; assay type: ADME, organism-based; conditions: in vivo
[19] = organism: Homo sapiens; assay: (§1) Cmax in plasma of in 12 […] old infants/toddlers measured on day 4 post dose; assay type: ADME, organism-based; conditions: in vivo
[20] = as §1; assay type: ADME, organism-based; conditions: human, plasma
[21] = AUC (0 to 24 hrs) in 13 […] old infants/toddlers measured on day 4 post dose; assay type: ADME, organism-based; design: time < 24 hr; conditions: human, plasma
[22] = Cmax in plasma of in 13 […] old infants/toddlers measured on day 1 post dose; assay type: ADME, organism-based; conditions: human
[23] = system: Homo sapiens; assay: Clearance in 12-17 years old adolescents at 50 mg/m'2, iv dosed once daily measured on day 1 post dose; assay type: ADME, organism-based; conditions: in vivo
[24] = Cmax in plasma of in 10 years old infants/toddlers measured on day 4 post dose; assay type: ADME, organism-based; conditions: human
[25] = Cmax in plasma of adult human at 70 mg, iv dosed once daily measured on day 3 to 14 post dose; assay type: ADME, organism-based; design: dose 70 mg, route intravenous
[26] = Cmax in plasma of in 12 […] old infants/toddlers measured on day 1 post dose; assay type: ADME, organism-based; conditions: human
[27] = AUC (0 to 24 hrs) in infants/toddlers measured on day 4 post dose; conditions: human, plasma
[28] = Cmax in plasma of in 10 […] old infants/toddlers measured on day 1 post dose; assay type: ADME, organism-based; conditions: human
[29] = Cmax in plasma of in 17 […] old infants/toddlers measured on day 1 post dose; assay type: ADME, organism-based; conditions: human
[30] = AUC (0 to 24 hrs) in 17 […] old infants/toddlers measured on day 4 post dose; assay type: ADME, organism-based; design: time < 24 hr; conditions: human, plasma
[31] = AUC (0 to 24 hrs) in adult human at 50 mg, iv dosed once daily measured on day 3 to 14 post dose; assay type: ADME, organism-based; design: dose 50 mg, time < 24 hr, route intravenous; conditions: plasma
[32] = Cmax in plasma of 12-17 years old adolescents at 50 mg/m'2, iv dosed once daily measured on day 1 post dose; assay type: ADME, organism-based; design: route intravenous; conditions: human
[33] = system: Homo sapiens; assay: Clearance in adult human at 50 mg, iv dosed once daily measured on day 1 post dose; assay type: ADME, organism-based; conditions: in vivo
[34] = Cmax in plasma of adult human at 50 mg, iv dosed once daily measured on day 3 to 14 post dose; assay type: ADME, organism-based; design: dose 50 mg, route intravenous
[35] = AUC (0 to 24 hrs) in infants/toddlers measured on day 1 post dose; conditions: human, plasma
[36] = AUC (0 to 24 hrs) in 10 […] old infants/toddlers measured on day 4 post dose; assay type: ADME, organism-based; design: time < 24 hr; conditions: human, plasma
[37] = Cmax in plasma of in 3 to 24 months old infants/toddlers measured on day 4 post dose; conditions: human
[38] = AUC (0 to 24 hrs) in 12-17 years old adolescents at 50 mg/m'2, iv dosed once daily measured on day 1 post dose; assay type: ADME, organism-based; design: time < 24 hr, route intravenous; conditions: human, plasma
[39] = Cmax in plasma in infants/toddlers measured on day 1 post dose; conditions: human
[40] = Cmax in plasma of adult human at 50 mg, iv dosed once daily measured on day 1 post dose; assay type: ADME, organism-based; design: dose 50 mg, route intravenous
[41] = AUC (0 to 24 hrs) in 20 […] old infants/toddlers measured on day 1 post dose; assay type: ADME, organism-based; design: time < 24 hr; conditions: human, plasma
[42] = AUC (0 to 24 hrs) in 12 […] old infants/toddlers measured on day 4 post dose; assay type: ADME, organism-based; design: time < 24 hr; conditions: human, plasma
[43] = AUC (0 to 24 hrs) in 17 […] old infants/toddlers measured on day 1 post dose; assay type: ADME, organism-based; design: time < 24 hr; conditions: human, plasma
[44] = AUC (0 to 24 hrs) in 20 […] old infants/toddlers measured on day 4 post dose; assay type: ADME, organism-based; design: time < 24 hr; conditions: human, plasma
[45] = AUC (0 to 24 hrs) in 3-24 months old infants/toddlers at 50 mg/m'2, iv dosed once daily measured on day 4 post dose; assay type: ADME, organism-based; design: time < 24 hr, route intravenous; conditions: human, plasma
[46] = AUC (0 to 24 hrs) in 12 […] old infants/toddlers measured on day 1 post dose; assay type: ADME, organism-based; design: time < 24 hr; conditions: human, plasma
[47] = AUC (0 to 24 hrs) in 2-11 years old children at 50 mg/m'2, iv dosed once daily measured on day 1 post dose; assay type: ADME, organism-based; design: time < 24 hr, route intravenous; conditions: human, plasma
[48] = Cmax in plasma of 12-17 years old adolescents at 50 mg/m'2, iv dosed once daily measured on day 4 post dose; assay type: ADME, organism-based; design: route intravenous; conditions: human
[49] = Cmax in plasma of adult human at 70 mg, iv dosed once daily measured on day 1 post dose; assay type: ADME, organism-based; design: dose 70 mg, route intravenous
[50] = Cmax in plasma of in […] infants/toddlers measured on day 1 post dose; assay type: ADME, organism-based; conditions: human
[51] = AUC (0 to 24 hrs) in 3-24 months old infants/toddlers at 50 mg/m'2, iv dosed once daily measured on day 1 post dose; assay type: ADME, organism-based; design: time < 24 hr, route intravenous; conditions: human, plasma
[52] = organism: Homo sapiens; assay: Clearance in 10 […] old infants/toddlers measured on day 1 post dose; assay type: ADME, organism-based; conditions: in vivo
[53] = system: Homo sapiens; assay: Clearance in 3-24 months old infants/toddlers at 50 mg/m'2, iv dosed once daily measured on day 1 post dose; assay type: ADME, organism-based; conditions: in vivo
[54] = Cmax in plasma in infants/toddlers measured on day 4 post dose; conditions: human
[55] = Cmax in plasma of in 20 […] old infants/toddlers measured on day 4 post dose; assay type: ADME, organism-based; conditions: human
Summary of the method: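 Infants/toddlers (10 to 24 months) with fever and neutropenia received caspofungin 50 mg/m2 once daily as a 1-h infusion. C1 is the observed plasma concentration at the end of the first (day 1) or fourth (day 4) infusion, sampled from 20 min before to 30 min after the end of infusion. Caspofungin was measured by HPLC with fluorescence detection.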

CL [1]: 4.94 ml/min/m2
Cmax [2]: 17200 ng/mL
AUC at 24 h [3]: 115 µg·h/mL
CL [4]: 5.98 ml/min/m2
AUC(0-t) at 24 h [5]: 70.6 µg·h/mL
AUC at 24 h [6]: 154 µg·h/mL
CL [7]: 7.78 ml/min/m2
Cmax [8]: 17500 ng/mL
Cmax [9]: 15600 ng/mL
Cmax [10]: 16400 ng/mL
AUC at 24 h [11]: 117 µg·h/mL
AUC(0-t) at 24 h [12]: 160 µg·h/mL
CL [13]: 6.82 ml/min/m2
CL [14]: 5.2 ml/min/m2
Cmax [15]: 14000 ng/mL
AUC(0-t) at 24 h [16]: 97.1 µg·h/mL
Cmin [17]: 1090 ng/mL
CL [18]: 6.44 ml/min/m2
Cmax [19]: 17960 ng/mL
Cmax [20]: 15900 ng/mL
AUC at 24 h [21]: 121 µg·h/mL
Cmax [22]: 15800 ng/mL
CL [23]: 6.3 ml/min/m2
Cmax [24]: 15200 ng/mL
Cmax [25]: 13300 ng/mL
Cmax [26]: 17500 ng/mL
AUC at 24 h [27]: 171 µg·h/mL
Cmax [28]: 14500 ng/mL
Cmax [29]: 13900 ng/mL
AUC at 24 h [30]: 135 µg·h/mL
AUC at 24 h [31]: 103 µg·h/mL
Cmax [32]: 8950 ng/mL
CL [33]: 6.07 ml/min/m2
Cmax [34]: 9390 ng/mL
AUC(0-t) at 24 h [35]: 120 µg·h/mL
AUC at 24 h [36]: 114 µg·h/mL
Cmax [37]: 16900 ng/mL
AUC(0-t) at 24 h [38]: 77.6 µg·h/mL
Cmax [39]: 21500 ng/mL
Cmax [40]: 7670 ng/mL
AUC(0-t) at 24 h [41]: 97.4 µg·h/mL
AUC at 24 h [42]: 122 µg·h/mL
AUC(0-t) at 24 h [43]: 102 µg·h/mL
AUC at 24 h [44]: 122 µg·h/mL
AUC at 24 h [45]: 130 µg·h/mL
AUC(0-t) at 24 h [46]: 109 µg·h/mL
AUC(0-t) at 24 h [47]: 96.4 µg·h/mL
Cmax [48]: 12900 ng/mL
Cmax [49]: 10000 ng/mL
Cmax [50]: 13000 ng/mL
AUC(0-t) at 24 h [51]: 120 µg·h/mL
CL [52]: 4.37 ml/min/m2
CL [53]: 6.05 ml/min/m2
Cmax [54]: 21300 ng/mL
Cmax [55]: 12100 ng/mL
SMILES: CC[C@H](C)C[C@H](C)CCCCCCCCC(=O)N[C@H]1C[C@@H](O)[C@@H](NCCN)NC(=O)[C@@H]2[C@@H](O)CCN2C(=O)[C@H]([C@H](O)CCN)NC(=O)[C@H]([C@H](O)[C@@H](O)c2ccc(O)cc2)NC(=O)[C@@H]2C[C@@H](O)CN2C(=O)[C@H]([C@@H](C)O)NC1=O [CASPOFUNGIN]
